Experimental data as given in ChEMBL document CHEMBL1165965, “Synthesis and structure-activity relationships of 1,2,3,4-tetrahydropyrido[2,3-b]pyrazines as potent and selective inhibitors of the anaplastic lymphoma kinase” (Bioorg Med Chem, 2010).

Tests used:
[1] = molecular target: T1, Phosphatidylinositol 5-phosphate 4-kinase type-2 beta (Homo sapiens) (UniProt P78356); assay: Inhibition of PIP5K2B at 1 uM
T1 sequence (whole entry): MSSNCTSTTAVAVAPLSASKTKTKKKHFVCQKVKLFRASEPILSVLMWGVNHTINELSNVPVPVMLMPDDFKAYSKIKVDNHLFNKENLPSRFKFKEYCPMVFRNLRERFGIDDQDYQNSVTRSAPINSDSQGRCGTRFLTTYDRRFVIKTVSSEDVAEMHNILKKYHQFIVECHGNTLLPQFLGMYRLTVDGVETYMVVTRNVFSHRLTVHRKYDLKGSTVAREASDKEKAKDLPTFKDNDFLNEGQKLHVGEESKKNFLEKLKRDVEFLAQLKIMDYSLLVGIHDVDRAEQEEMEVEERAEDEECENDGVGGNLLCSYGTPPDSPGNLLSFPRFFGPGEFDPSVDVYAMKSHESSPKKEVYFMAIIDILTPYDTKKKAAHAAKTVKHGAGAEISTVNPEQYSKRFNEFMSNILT

[2] = molecular target: Mitogen-activated protein kinase kinase kinase kinase 1 (Homo sapiens) (UniProt Q92918); assay: Inhibition of HPK1 at 1 uM
Mitogen-activated protein kinase kinase kinase kinase 1 (Homo sapiens), sequence (Q92918 whole entry, looked up): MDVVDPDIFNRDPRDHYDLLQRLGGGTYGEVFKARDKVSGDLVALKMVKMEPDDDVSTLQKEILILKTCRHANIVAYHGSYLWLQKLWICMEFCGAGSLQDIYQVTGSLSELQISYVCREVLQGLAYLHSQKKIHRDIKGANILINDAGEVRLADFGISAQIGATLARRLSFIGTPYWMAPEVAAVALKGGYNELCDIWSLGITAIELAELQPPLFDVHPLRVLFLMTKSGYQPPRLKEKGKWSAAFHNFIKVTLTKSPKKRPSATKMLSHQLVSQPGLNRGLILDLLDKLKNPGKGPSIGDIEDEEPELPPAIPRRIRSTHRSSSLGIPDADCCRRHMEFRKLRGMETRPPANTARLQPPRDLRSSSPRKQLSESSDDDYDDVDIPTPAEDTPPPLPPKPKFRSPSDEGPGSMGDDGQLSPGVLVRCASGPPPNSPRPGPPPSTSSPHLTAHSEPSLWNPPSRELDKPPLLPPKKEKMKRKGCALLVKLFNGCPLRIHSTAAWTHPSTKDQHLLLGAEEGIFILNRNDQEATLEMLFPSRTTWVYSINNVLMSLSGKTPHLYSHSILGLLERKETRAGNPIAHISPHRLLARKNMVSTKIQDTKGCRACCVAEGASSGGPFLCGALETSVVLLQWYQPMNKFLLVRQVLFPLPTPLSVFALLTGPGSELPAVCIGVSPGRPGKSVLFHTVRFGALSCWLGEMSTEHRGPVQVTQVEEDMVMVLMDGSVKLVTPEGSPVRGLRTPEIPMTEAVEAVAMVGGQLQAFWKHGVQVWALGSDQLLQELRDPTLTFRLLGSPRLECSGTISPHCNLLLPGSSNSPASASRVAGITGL

[3] = molecular target: Epidermal growth factor receptor (Homo sapiens) (UniProt P04626+P00533+Q15303+P21860); assay: Inhibition of EGFR E746-A750del mutant at 1 uM; assay type: protein assay
Summary of the method: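 Single-concentration screen using Ambit Bioscience KINOMEscan technology across a panel of 250–400 kinases. Per-kinase inhibition from this screen was summarized as S(90), the fraction of kinases inhibited by more than 90%.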

[4] = molecular target: Vascular endothelial growth factor receptor 3 (Homo sapiens) (UniProt P35916); assay: Inhibition of FLT4 at 1 uM
Vascular endothelial growth factor receptor 3 (Homo sapiens), sequence (P35916 whole entry): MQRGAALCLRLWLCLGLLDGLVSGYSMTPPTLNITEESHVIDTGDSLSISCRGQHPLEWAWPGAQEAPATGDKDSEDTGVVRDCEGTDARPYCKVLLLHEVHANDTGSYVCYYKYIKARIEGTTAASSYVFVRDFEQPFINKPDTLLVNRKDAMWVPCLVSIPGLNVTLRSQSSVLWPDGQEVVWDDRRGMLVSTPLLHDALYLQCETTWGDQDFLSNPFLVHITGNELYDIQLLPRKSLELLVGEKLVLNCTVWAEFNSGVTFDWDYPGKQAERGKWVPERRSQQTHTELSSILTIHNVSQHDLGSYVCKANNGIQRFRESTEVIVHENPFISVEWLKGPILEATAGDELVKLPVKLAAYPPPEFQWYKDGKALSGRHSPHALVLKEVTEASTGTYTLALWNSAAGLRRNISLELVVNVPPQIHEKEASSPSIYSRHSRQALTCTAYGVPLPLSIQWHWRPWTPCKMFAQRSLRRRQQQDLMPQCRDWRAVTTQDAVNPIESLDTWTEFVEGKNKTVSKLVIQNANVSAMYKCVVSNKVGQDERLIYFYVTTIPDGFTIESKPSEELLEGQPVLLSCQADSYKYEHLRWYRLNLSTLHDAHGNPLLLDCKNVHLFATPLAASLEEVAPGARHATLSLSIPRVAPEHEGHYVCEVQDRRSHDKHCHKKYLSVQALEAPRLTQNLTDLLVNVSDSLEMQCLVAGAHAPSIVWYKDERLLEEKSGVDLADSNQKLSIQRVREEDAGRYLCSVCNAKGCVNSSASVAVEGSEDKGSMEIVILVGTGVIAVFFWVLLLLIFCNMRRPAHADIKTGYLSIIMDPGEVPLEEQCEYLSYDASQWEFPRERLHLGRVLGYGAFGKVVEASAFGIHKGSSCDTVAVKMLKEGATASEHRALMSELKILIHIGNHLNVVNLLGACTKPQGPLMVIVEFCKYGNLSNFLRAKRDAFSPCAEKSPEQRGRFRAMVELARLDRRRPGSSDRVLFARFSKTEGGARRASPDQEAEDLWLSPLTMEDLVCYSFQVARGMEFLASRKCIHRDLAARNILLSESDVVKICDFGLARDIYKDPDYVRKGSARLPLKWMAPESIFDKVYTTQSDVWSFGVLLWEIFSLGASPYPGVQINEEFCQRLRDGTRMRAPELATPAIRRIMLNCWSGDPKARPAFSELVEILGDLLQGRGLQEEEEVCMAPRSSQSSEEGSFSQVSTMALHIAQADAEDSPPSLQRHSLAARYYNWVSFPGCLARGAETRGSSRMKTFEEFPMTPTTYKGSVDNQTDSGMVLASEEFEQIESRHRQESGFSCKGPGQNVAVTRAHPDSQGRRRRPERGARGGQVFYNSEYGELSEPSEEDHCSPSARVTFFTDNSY
Summary of the method: (§1)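 Single-concentration screen on the Ambit KINOMEscan platform, run against a panel of 250–400 kinases. Per-kinase inhibition was also summarized as S(90), the fraction of kinases inhibited by more than 90%.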

[5] = test system: Tyrosine-protein kinase ABL1 (Homo sapiens), P00519 [M351T]; assay: Inhibition of ABL1 M351T mutant at 1 uM
Summary of the method: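 Ambit KINOMEscan screen at a single concentration across a 250–400 kinase panel, recorded as percent inhibition. Selectivity was expressed as S(90), the fraction of kinases inhibited >90%.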

[6] = test system: eIF-2-alpha kinase GCN2 (Homo sapiens), Q9P2K8 [S808G]; assay: Inhibition of GCN2 domian 2 S808G mutant at 1 uM; summary of the method: as §1
eIF-2-alpha kinase GCN2 (Homo sapiens), Q9P2K8 [S808G], sequence (Q9P2K8 whole entry S808G): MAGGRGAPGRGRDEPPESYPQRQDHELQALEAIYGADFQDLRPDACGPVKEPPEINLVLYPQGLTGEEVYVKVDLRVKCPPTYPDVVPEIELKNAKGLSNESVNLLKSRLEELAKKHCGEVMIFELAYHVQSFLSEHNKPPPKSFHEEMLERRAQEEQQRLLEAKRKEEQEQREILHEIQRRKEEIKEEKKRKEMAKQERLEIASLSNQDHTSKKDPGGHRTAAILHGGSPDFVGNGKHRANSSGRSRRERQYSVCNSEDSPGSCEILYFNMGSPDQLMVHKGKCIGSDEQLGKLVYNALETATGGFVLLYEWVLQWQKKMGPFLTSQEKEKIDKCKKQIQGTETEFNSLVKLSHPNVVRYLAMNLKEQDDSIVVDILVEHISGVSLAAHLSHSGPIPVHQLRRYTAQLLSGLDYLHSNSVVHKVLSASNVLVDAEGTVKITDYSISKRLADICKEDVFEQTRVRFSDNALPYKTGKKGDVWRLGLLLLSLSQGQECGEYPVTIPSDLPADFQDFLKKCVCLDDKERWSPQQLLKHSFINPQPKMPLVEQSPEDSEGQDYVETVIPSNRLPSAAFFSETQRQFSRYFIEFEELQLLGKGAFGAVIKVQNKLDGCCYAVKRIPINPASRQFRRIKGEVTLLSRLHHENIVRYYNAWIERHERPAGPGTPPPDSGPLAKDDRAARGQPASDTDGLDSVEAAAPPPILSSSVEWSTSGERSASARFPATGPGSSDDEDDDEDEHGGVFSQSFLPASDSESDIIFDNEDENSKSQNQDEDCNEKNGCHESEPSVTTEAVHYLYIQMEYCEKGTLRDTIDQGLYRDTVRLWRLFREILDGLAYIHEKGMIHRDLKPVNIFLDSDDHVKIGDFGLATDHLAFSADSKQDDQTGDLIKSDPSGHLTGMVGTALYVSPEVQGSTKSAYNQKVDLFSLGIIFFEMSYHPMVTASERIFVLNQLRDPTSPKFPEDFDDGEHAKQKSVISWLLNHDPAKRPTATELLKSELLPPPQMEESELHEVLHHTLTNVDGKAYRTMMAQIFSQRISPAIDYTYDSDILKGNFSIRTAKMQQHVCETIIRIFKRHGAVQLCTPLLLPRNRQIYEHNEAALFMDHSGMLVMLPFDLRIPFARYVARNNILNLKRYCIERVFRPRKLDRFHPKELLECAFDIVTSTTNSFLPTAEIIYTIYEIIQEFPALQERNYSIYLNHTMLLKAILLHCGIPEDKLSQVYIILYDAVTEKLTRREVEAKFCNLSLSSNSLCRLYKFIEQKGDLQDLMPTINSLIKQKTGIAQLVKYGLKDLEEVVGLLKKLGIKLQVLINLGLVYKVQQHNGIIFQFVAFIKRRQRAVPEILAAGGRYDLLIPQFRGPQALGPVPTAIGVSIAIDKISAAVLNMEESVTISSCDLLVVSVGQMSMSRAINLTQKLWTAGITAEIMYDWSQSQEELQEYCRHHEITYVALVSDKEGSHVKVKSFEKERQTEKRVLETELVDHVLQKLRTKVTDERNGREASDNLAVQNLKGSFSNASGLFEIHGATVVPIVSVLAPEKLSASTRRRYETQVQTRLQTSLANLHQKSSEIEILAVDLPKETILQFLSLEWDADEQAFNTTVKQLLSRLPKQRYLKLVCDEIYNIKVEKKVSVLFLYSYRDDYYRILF

[7] = molecular target: Protein kinase C theta type (Homo sapiens) (UniProt Q04759); assay: Inhibition of PRKCQ at 1 uM
[8] = molecular target: Proto-oncogene tyrosine-protein kinase Src (Homo sapiens) (UniProt P12931); assay: Inhibition of SRC at 1 uM
[9] = test system: Mast/stem cell growth factor receptor Kit (Homo sapiens), P10721 [V559D,T670I]; assay: Inhibition of KIT V559D,T670I mutant at 1 uM; summary of the method: as §1
Mast/stem cell growth factor receptor Kit (Homo sapiens), P10721 [V559D,T670I], sequence (P10721 whole entry V559D/T670I): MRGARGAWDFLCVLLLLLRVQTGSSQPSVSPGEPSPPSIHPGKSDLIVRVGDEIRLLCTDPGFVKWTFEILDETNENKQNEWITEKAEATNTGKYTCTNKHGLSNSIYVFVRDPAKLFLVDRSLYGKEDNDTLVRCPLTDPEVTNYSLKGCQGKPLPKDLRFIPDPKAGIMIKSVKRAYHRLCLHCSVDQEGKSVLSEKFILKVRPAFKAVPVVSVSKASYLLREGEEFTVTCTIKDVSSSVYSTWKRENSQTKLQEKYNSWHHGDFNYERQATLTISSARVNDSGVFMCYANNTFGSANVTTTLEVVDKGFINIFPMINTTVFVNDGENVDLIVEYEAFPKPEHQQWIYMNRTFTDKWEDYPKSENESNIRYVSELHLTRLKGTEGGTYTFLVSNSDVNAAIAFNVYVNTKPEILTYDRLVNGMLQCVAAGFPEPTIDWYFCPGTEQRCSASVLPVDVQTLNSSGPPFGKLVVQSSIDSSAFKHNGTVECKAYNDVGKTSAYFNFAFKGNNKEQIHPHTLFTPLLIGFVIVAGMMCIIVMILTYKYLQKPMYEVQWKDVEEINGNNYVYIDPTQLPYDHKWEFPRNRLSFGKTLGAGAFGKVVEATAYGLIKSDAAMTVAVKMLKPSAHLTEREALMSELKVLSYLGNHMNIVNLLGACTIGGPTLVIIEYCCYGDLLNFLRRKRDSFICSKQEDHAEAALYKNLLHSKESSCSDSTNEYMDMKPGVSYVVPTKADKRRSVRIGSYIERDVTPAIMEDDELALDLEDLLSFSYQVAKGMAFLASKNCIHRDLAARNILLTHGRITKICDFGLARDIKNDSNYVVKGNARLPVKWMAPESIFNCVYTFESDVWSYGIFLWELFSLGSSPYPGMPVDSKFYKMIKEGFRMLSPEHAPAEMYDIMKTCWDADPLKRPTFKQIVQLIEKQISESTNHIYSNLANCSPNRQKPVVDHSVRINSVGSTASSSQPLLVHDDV

[10] = molecular target: T2, Non-receptor tyrosine-protein kinase TNK1 (Homo sapiens) (UniProt Q13470); assay: Inhibition of TNK1 at 1 uM
T2 sequence (whole entry): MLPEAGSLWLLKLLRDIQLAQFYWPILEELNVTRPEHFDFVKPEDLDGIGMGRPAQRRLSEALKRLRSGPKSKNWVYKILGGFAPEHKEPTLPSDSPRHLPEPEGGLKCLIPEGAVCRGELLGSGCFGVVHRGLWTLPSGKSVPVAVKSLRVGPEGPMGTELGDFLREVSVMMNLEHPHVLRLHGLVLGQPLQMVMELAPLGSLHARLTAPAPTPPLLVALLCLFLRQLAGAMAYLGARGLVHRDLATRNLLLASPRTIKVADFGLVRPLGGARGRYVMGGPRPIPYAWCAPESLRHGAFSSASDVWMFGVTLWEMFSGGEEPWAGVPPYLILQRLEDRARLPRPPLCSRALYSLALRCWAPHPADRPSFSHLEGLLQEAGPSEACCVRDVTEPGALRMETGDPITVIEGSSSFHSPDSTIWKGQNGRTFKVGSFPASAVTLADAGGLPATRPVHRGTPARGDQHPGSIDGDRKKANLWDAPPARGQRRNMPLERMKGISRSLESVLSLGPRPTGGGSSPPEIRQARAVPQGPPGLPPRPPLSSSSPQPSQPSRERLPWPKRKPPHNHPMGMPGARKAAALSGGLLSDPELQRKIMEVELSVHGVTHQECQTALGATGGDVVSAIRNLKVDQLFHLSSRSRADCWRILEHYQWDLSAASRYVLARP

[11] = molecular target: T3, Serine/threonine-protein kinase D2 (Homo sapiens) (UniProt Q9BZL6); assay: Inhibition of PRKD2 at 1 uM
T3 sequence (whole entry): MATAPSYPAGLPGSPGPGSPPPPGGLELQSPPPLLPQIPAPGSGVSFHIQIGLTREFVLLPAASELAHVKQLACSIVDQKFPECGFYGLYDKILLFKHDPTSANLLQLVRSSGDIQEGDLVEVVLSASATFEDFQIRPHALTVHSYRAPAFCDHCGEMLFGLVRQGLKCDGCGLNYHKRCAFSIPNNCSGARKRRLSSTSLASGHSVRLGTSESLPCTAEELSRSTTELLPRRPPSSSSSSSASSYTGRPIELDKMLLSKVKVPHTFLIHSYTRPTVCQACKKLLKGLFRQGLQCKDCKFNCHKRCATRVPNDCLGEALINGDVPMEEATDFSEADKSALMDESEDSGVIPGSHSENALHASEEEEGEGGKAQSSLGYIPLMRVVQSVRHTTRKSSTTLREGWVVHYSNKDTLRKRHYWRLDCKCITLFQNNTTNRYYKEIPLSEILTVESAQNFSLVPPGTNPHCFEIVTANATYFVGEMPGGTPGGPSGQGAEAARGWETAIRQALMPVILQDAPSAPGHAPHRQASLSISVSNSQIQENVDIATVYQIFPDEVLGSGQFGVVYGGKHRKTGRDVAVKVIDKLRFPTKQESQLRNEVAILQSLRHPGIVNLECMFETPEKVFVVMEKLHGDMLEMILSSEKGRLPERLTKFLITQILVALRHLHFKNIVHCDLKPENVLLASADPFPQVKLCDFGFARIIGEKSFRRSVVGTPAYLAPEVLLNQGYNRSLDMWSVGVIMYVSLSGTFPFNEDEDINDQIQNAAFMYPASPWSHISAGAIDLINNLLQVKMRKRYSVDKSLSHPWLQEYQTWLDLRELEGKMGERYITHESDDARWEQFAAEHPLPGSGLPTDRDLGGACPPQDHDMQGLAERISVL

| inhibition [1] | inhibition [2] | inhibition [3] | inhibition [4] | inhibition [5] | inhibition [6] | inhibition [7] | inhibition [8] | inhibition [9] | inhibition [10] | inhibition [11] | Compound |
| --- | --- | --- | --- | --- | --- | --- | --- | --- | --- | --- | --- |
| < 50% |  | < 50% | < 50% | < 50% | < 50% |  | < 50% | < 50% | < 50% | < 50% | O=C(c1ccc(-c2cnc3c(c2)N(Cc2cc(Cl)ccc2C(F)(F)F)CCN3)cc1)N1CCCCC1 |
| < 50% |  | < 50% | < 50% | < 50% | < 50% |  | < 50% | < 50% | < 50% | < 50% | COC1CCN(C(=O)c2ccc(-c3cnc4c(c3)N(Cc3cc(Cl)ccc3C(F)(F)F)CCN4)cc2)CC1 |
| < 50% |  | < 50% | < 50% | < 50% | < 50% |  | < 50% | < 50% | < 50% | < 50% | O=C(O)c1ccc(-c2cnc3c(c2)N(Cc2cc(Cl)ccc2C(F)(F)F)CCN3)cc1 |

Continued, compound first:

| Compound | inhibition [1] | inhibition [2] | inhibition [3] | inhibition [4] | inhibition [5] | inhibition [6] | inhibition [7] | inhibition [8] | inhibition [9] | inhibition [10] | inhibition [11] |
| --- | --- | --- | --- | --- | --- | --- | --- | --- | --- | --- | --- |
| CN1CCN(c2ccc(-c3cnc4c(c3)N(Cc3cc(F)ccc3F)CCN4)cn2)CC1 | < 50% | < 50% | < 50% | < 50% | 71.9% | < 50% | < 50% | < 50% | < 50% | 58.2% | < 50% |
| O=C(c1ccc(-c2cnc3c(c2)N(Cc2cc(Cl)ccc2C(F)(F)F)CCN3)cc1)N1CCC(N2CCCC2)CC1 | < 50% | 88.7% | < 50% | 84.5% | < 50% | < 50% |  | < 50% | < 50% | 81.7% | < 50% |
| CN1CCN(c2ccc(-c3cnc4c(c3)N(Cc3c(F)ccc(F)c3Cl)CCN4)cn2)CC1 | < 50% | < 50% | < 50% | < 50% | 87% | < 50% | < 50% | < 50% | < 50% | < 50% | < 50% |
| CC(=O)N1CCN(c2cc(-c3cnc4c(c3)N(Cc3cc(Cl)ccc3C(F)(F)F)CCN4)ccn2)CC1 | < 50% | < 50% | < 50% | < 50% | < 50% | < 50% | < 50% | < 50% | < 50% | < 50% | < 50% |
| FC(F)(F)c1ccc(Cl)cc1CN1CCNc2ncc(-c3ccnc(N4CCNCC4)c3)cc21 | < 50% | < 50% | < 50% | < 50% | < 50% | < 50% | < 50% | < 50% | 84% | < 50% | < 50% |
| CN1CCN(c2ccc(-c3cnc4c(c3)N(Cc3cc(Cl)ccc3C(F)(F)F)CCN4)cn2)CC1 | < 50% | < 50% | < 50% | < 50% | < 50% | < 50% | < 50% | < 50% | < 50% | < 50% | < 50% |
| CN1CCN(c2ccc(-c3cnc4c(c3)N(Cc3cc(Cl)ccc3Cl)CCN4)cn2)CC1 | < 50% | < 50% | < 50% | < 50% | 68% | < 50% | < 50% | < 50% | < 50% | < 50% | < 50% |
